# What was measured:
# [1] = Retention time of the compound by HPLC analysis; assay type: physicochemical
# Outline: (§1)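 rhIDO incubation mixtures analysed by HPLC or UPLC, eluting with CH3CN/10 mM ammonium acetate 10/90 or 5/95 (v/v) at 0.7 mL/min. UV detection uses 221 and 284 nm for substrates and 321 or 360 nm for products. Product peaks are collected for mass spectrometry.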
# [2] = target: Indoleamine 2,3-dioxygenase 1 (Homo sapiens) (UniProt P14902); experiment: Activity of recombinant human IDO assessed as retention time treated with 1-Me-L-Trp by HPLC analysis; outline: as §1
# Sequence of Indoleamine 2,3-dioxygenase 1 (Homo sapiens) (P14902 whole entry, looked up): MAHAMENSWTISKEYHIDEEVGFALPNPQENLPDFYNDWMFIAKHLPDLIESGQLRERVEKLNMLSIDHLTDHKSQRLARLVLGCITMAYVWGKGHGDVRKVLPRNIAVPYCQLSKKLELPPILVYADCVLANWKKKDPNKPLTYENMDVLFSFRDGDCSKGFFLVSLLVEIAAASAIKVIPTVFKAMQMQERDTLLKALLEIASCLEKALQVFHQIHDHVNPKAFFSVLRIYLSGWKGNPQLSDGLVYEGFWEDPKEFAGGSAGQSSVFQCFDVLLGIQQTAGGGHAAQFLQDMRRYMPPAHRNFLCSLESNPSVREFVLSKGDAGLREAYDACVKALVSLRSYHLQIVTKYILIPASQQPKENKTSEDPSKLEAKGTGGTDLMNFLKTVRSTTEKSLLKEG
# [3] = target: Indoleamine 2,3-dioxygenase 1 (Homo sapiens) (UniProt P14902); experiment: Activity of recombinant human IDO assessed as retention time treated with 1-FETrp by HPLC analysis; outline: as §1
# [4] = target: Indoleamine 2,3-dioxygenase 1 (Homo sapiens) (UniProt P14902); experiment: Activity of recombinant human IDO assessed as retention time treated with L-Trp by HPLC analysis; outline: as §1
# [5] = target: Indoleamine 2,3-dioxygenase 1 (Homo sapiens) (UniProt P14902); experiment: Activity of recombinant human IDO assessed as retention time treated with 5-HO-L-Trp by HPLC analysis; outline: as §1
# [6] = target: Tryptophan 2,3-dioxygenase (Homo sapiens) (UniProt P48775); experiment: Activity of 1 uM recombinant human TDO assessed as substrate consumption at 100 uM at 37 degC at pH 7.5 after 1 hr by HPLC with fluorescence detection method
# Sequence of Tryptophan 2,3-dioxygenase (Homo sapiens) (P48775 whole entry, looked up): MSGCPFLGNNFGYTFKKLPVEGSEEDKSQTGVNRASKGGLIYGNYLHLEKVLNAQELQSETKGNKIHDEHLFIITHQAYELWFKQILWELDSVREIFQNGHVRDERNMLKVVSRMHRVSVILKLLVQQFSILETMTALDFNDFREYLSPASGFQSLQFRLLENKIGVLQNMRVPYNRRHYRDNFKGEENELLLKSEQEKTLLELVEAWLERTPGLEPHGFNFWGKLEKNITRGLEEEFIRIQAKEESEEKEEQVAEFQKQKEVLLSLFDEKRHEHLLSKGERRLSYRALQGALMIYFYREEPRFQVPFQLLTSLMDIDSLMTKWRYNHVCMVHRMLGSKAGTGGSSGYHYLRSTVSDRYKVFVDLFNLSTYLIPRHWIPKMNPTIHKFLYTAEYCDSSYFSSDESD
# Outline: (§2)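 Recombinant human TDO (1 or 10 μM enzyme) incubated with substrate at 100 μM, 37 °C, pH 7.5, for 1 h. Perchloric acid is then added and the mixture analysed by HPLC with fluorescence detection. Read-out is percentage of substrate consumed.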
# [7] = target: Tryptophan 2,3-dioxygenase (Homo sapiens) (UniProt P48775); experiment: Activity of 10 uM recombinant human TDO assessed as substrate consumption at 100 uM at 37 degC at pH 7.5 after 1 hr by HPLC with fluorescence detection method; outline: as §2
compound,measurement,setting,value
CC(N)Cc1c[nH]c2ccccc12 (stereo not given),Retention_time,[1],11.1 min
N[C@@H](Cc1cn(Cc2cn(CCF)nn2)c2ccccc12)C(=O)O,Retention_time,[1],16.4 min
CC(N)(Cc1c[nH]c2ccccc12)C(=O)O (stereo not given),Retention_time,[1],7 min
CC(C)(C)OC(=O)N[C@@H](Cc1c[nH]c2ccccc12)C(=O)O,Retention_time,[1],5.9 min
CN(C=O)c1ccccc1C(=O)C[C@H](N)C(=O)O,Retention time,[2],4.5 min
CNc1ccccc1C(=O)C[C@H](N)C(=O)O,Retention time,[2],7.4 min
NC(CC(=O)c1ccccc1N(C=O)CCF)C(=O)O (stereo not given),Retention time,[3],5 min
NC(CC(=O)c1ccccc1NCCF)C(=O)O (stereo not given),Retention time,[3],7.9 min
N[C@@H](CC(=O)c1ccccc1NC=O)C(=O)O,Retention time,[4],4.3 min
Nc1ccc(O)cc1C(=O)C[C@H](N)C(=O)O,Retention time,[5],3.9 min
Nc1ccccc1C(=O)C[C@H](N)C(=O)O,Retention time,[4],4.5 min
NC(Cc1cn(CCF)c2ccccc12)C(=O)O (racemic),Activity,[6],0%
same,Activity,[7],2%
same,Retention_time,[1],9.2 min
Cn1cc(C[C@H](N)C(=O)O)c2ccccc21 [(L)-1-METHYLTRYPTOPHAN],Activity,[6],0%
same,Activity,[7],3%
same,Retention_time,[1],9.4 min
CC(=O)N[C@@H](Cc1c[nH]c2ccccc12)C(=O)O [ACETYLTRYPTOPHAN],Retention_time,[1],7 min
N[C@@H](Cc1c[nH]c2ccc(O)cc12)C(=O)O [OXITRIPTAN],Activity,[6],0%
same,Activity,[7],14%
same,Retention_time,[1],5.1 min
NCCc1c[nH]c2ccccc12 [TRYPTAMINE],Retention_time,[1],9 min
N[C@@H](Cc1c[nH]c2ccccc12)C(=O)O [TRYPTOPHAN],Activity,[6],67%
same,Activity,[7],100%
same,Retention_time,[1],5.4 min

# Source: ChEMBL document CHEMBL3576814, “N (1)-Fluoroalkyltryptophan Analogues: Synthesis and in vitro Study as Potential Substrates for Indoleamine 2,3-Dioxygenase” (ACS Med Chem Lett, 2015)
